# Experimental data from different studies.
# Each line is one published result; the experiments were not run side by side.
# ABL1 T315I: Tyrosine-protein kinase ABL1 (ABL1, Homo sapiens, UniProt P00519, T315I)
# ABL1 H396P phosphorylated: Tyrosine-protein kinase ABL1, phosphorylated (ABL1, Homo sapiens, UniProt P00519, H396P)
# ABL1 phosphorylated: Tyrosine-protein kinase ABL1, phosphorylated (ABL1, Homo sapiens, UniProt P00519)
# ABL1 M351T: Tyrosine-protein kinase ABL1 (ABL1, Homo sapiens, UniProt P00519, M351T)
# ABL1: Tyrosine-protein kinase ABL1 (ABL1, Homo sapiens, UniProt P00519)
# ABL1 T315I phosphorylated: Tyrosine-protein kinase ABL1, phosphorylated (ABL1, Homo sapiens, UniProt P00519, T315I)
# ABL1 E255K phosphorylated: Tyrosine-protein kinase ABL1, phosphorylated (ABL1, Homo sapiens, UniProt P00519, E255K)
# ABL1 F317L non-phosphorylated: Tyrosine-protein kinase ABL1, non-phosphorylated (ABL1, Homo sapiens, UniProt P00519, F317L)
Structure (SMILES),target,test,conditions,measurement,value
Cc1cnc(NC2CCOCC2)nc1-n1cnc(C(=O)NC(CN)c2cc(F)cc(Cl)c2)c1 (centres unmarked),ABL1 T315I,"enzyme activity, inhibitor, radiometric",1 µM,remaining activity,115%
CO[C@@H](C)c1c(Nc2ccc([C@H](N(C)C(=O)C3CCS(=O)(=O)CC3)C(F)(F)F)cc2)cnc2cc(Cl)nn12,ABL1 H396P phosphorylated,"cell-free assay, competition with immobilised ligand",1 µM,remaining binding,100%
c1nc2c(Nc3ccc4c(c3)OCCO4)nc(Nc3ccc4c(c3)OCCO4)nc2[nH]1,ABL1 phosphorylated,"binding, competition with immobilised ligand",10 µM,binding vs control,1.2%
COc1cc(-c2cc(-c3ccc(N4CCNCC4)cc3)cnc2N)cc(OC)c1OC,ABL1 M351T,"enzyme activity, inhibitor",0.1 µM,inhibition,86%
O=C(Nc1c[nH]nc1C(=O)NC1CCNCC1)c1cc(F)cc(F)c1,"Tyrosine-protein kinase ABL1, phosphorylated (ABL1, Homo sapiens, UniProt P00519, F317L)","binding, competition with immobilised ligand",1 µM,remaining binding,100%
CNC(=O)c1cc2c(Oc3ccc(NC(=O)C4(C(=O)Nc5ccc(F)cc5)CC4)cc3)ccnc2cc1OC,"Tyrosine-protein kinase ABL1 (ABL1, Homo sapiens, UniProt P00519, H396P)","enzyme activity, inhibitor, radiometric",1 µM,inhibition,75%
CN([C@@H]1CCc2c(CC(=O)O)c3cc(S(C)(=O)=O)ccc3n2C1)S(=O)(=O)c1ccc(F)cc1,ABL1 H396P phosphorylated,"cell-free assay, competition with immobilised ligand",1 µM,remaining binding,78%
CCN1CCN(Cc2ccc(C(=O)Nc3ccc(C)c(Oc4ccc5c(c4)CC(=O)N5)c3)cc2C(F)(F)F)CC1,"Tyrosine-protein kinase ABL1, non-phosphorylated (ABL1, Homo sapiens, UniProt P00519)","binding, competition with immobilised ligand",1 µM,remaining binding,2.1%
COc1cc2ncnc(Nc3ccc(Oc4ccccc4)c(C)c3C)c2cc1OC,ABL1 T315I,"enzyme activity, inhibitor",1 µM,inhibition,8%
O=C(NCCCN1CCOCC1)c1ccc(Nc2nccc(-c3cc4ccccc4s3)n2)cc1,"Tyrosine-protein kinase ABL1, phosphorylated (ABL1, Homo sapiens, UniProt P00519, Y253F)","binding, competition with immobilised ligand",1 µM,remaining binding,44%
CCCOc1ccc(OC)c(F)c1C(=O)c1ccc(C(=O)N[C@@H]2CNC[C@H]2NC(=O)c2ccc3[nH]ncc3c2)cc1,ABL1 T315I,"enzyme activity, inhibitor",10 µM,remaining activity,85%
N#Cc1ccc(Nc2ccc3[nH]c(=O)[nH]c3c2)c(Cl)c1,ABL1 H396P phosphorylated,"cell-free assay, competition with immobilised ligand",1 µM,remaining binding,95%
C[S+]([O-])c1ccc(-c2nc(-c3ccncc3)c(-c3ccc(F)cc3)[nH]2)cc1 (centres unmarked),ABL1,cell-free assay,0.5 µM,remaining signal,97%
Cc1cc(NC(=O)c2cccc3cc(-c4cccc5[nH]nc(N)c45)ccc23)ccc1F,ABL1 M351T,"enzyme activity, inhibitor",0.1 µM,activity vs control,89%
O=C(c1ccc(Nc2nccc(-c3cc4ccccc4s3)n2)cc1)N1CCC(N2CCCC2)CC1,ABL1 T315I phosphorylated,"binding, competition with immobilised ligand",1 µM,remaining binding,14%
Cc1noc([C@H]2C[C@@H](c3ccc(C(F)(F)F)cc3)CN(C(=O)N3CCS(=O)(=O)C3)C2)n1,ABL1 E255K phosphorylated,"binding, competition with immobilised ligand",1 µM,remaining binding,100%
O=C(c1ccc(Nc2ncc(Cl)c(-c3ccc(Cl)s3)n2)cc1)N1CCC(N2CCCC2)CC1,"Tyrosine-protein kinase ABL1, phosphorylated (ABL1, Homo sapiens, UniProt P00519, Q252H)","binding, competition with immobilised ligand",1 µM,remaining binding,4.2%
COCCOc1nc(-c2ccc(Cl)nc2)nc2c1CN(C(=O)c1ncn3ccccc13)CC2,ABL1 T315I phosphorylated,"cell-free assay, competition with immobilised ligand",0.1 µM,remaining binding,100%
N[C@@H]1CCN(c2nccc(-c3cnn4ncccc34)n2)C1,ABL1 phosphorylated,binding,1 µM,remaining binding,95%
CC(=O)Nc1c(C(C)=O)c(=O)n(C)c2nc(-c3ccc(Cl)cc3Cl)c(-c3ccc(Cl)cc3)cc12,"Tyrosine-protein kinase ABL1, non-phosphorylated (ABL1, Homo sapiens, UniProt P00519, F317I)","binding, competition with immobilised ligand",1 µM,remaining binding,77%
N#CCCc1ccc2c(c1)-c1[nH]c3ccc([N+](=O)[O-])cc3c1CC(=O)N2,ABL1,cell-free assay,0.5 µM,remaining signal,47.8%
CN(CCCC(F)(F)F)c1nccc(-c2cnn3ncccc23)n1,"Tyrosine-protein kinase ABL1 (ABL1, Homo sapiens, UniProt P00519, F317I)",binding,1 µM,remaining binding,100%
COc1cc2ncnc(Nc3ccc(Oc4ccccc4)cc3C)c2cc1OC,ABL1,"enzyme activity, inhibitor",1 µM,inhibition,13%
COc1cnc(Nc2cccc(S(N)(=O)=O)c2)nc1N1CCN(c2ccccc2)C(=O)C1,"Tyrosine-protein kinase ABL1, phosphorylated (ABL1, Homo sapiens, UniProt P00519, F317I)","binding, competition with immobilised ligand",1 µM,remaining binding,96%
CN(C)C(=O)Cn1cc(-c2nc(C3(c4ccc(-c5cnc(N)nc5)cc4)CC3)no2)cn1,ABL1 F317L non-phosphorylated,"cell-free assay, competition with immobilised ligand",1 µM,remaining binding,55%
Nc1ncnc2occ(-c3ccc(NC(=O)Nc4cc(C(F)(F)F)ccc4F)cc3)c12,ABL1 phosphorylated,"cell-free assay, inhibitor",20 µM,remaining signal,0.1%
Cc1ccc(NC(=O)c2ccc(CN3CCN(C)CC3)cc2)cc1Nc1nc(-c2cccnc2)cs1,ABL1,cell-free assay,0.5 µM,remaining signal,49.8%
CNCc1ccccc1-c1csc([C@H](C)Nc2nc(C)nc3cc(OC)c(OC)cc23)c1,ABL1 F317L non-phosphorylated,"cell-free assay, competition with immobilised ligand",1 µM,remaining binding,97%
COc1ncc2cc3ccccc3nc2c1C#N,ABL1 E255K phosphorylated,"cell-free assay, competition with immobilised ligand",5 µM,remaining binding,100%
